In ChEMBL document CHEMBL1156178, “Discovery of novel 6,6-heterocycles as transient receptor potential vanilloid (TRPV1) antagonists” (J Med Chem, 2010):
Converted amounts (≈) assume the structure as drawn.

Key:
[1] = target: Transient receptor potential cation channel subfamily V member 1 (Homo sapiens, UniProt Q8NER1); test: Antagonist activity at human recombinant TRPV1 expressed in HEK293 cells assessed as inhibition of capsaicin-induced calcium mobilization by FLIPR assay
[2] = Solubility in 0.1 N HCL after 4 hrs by HPLC/MS analysis; assay type: physicochemical
Rattus norvegicus [3] = species on record: Rattus norvegicus; test: Analgesic activity against carrageenan-induced thermal hyperalgesia in rat; assay type: functional; conditions: read-out: MED
[4] = Metabolic stability in rat liver microsomes assessed as compound remaining at 1 uM after 10 mins by LCMS analysis; assay type: ADME, Microsome; conditions: read-out: Activity
Procedure, shortened: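 Compound (1 μM) incubated at 37 °C with 0.5 mg/mL male pooled rat liver microsomes; NADPH added to start the reaction. Aliquots were taken at 0 and 10 min and quenched into ice-cold acetonitrile with internal standard, then centrifuged. Parent was monitored as the M+1 ion by ESI-LCMS in selected-ion mode. Percent remaining was taken as the 10 min/0 min signal ratio, corrected by internal-standard recovery.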

Rattus norvegicus [5] = test: Clearance in rat at […] iv dose; assay type: ADME, organism-based; set-up: dose 1.5 mg/kg, route intravenous; conditions: in vivo

Chain of Transient receptor potential cation channel subfamily V member 1 (Q8NER1 whole entry): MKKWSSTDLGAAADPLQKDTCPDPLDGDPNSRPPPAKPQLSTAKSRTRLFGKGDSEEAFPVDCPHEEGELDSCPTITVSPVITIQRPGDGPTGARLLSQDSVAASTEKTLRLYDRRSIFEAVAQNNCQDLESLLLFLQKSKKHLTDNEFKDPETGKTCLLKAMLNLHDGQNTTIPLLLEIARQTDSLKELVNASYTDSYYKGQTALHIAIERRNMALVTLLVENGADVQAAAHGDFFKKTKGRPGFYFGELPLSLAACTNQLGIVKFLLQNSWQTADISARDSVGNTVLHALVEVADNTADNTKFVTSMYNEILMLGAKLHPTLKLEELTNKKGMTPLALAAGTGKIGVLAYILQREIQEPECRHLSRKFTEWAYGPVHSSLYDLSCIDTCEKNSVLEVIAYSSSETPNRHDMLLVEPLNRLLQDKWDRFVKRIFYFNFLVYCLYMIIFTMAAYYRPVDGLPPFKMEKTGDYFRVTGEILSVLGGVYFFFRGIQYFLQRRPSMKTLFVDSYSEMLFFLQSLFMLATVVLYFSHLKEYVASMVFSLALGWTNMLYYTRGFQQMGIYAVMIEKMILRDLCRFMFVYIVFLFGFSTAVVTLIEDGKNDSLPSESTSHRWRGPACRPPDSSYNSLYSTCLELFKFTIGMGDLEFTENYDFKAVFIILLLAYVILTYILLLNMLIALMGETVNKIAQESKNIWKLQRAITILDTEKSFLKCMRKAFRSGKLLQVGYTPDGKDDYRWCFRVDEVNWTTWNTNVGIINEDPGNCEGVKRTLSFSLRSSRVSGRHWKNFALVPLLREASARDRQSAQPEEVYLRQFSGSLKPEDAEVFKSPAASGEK

| IC50 [1] [µM] | solubility at 4 h [2] [mg/mL] | remaining at 10 min, 1 µM [4] [%] | CL (Rattus norvegicus [5]) | SMILES | minimal effective dose (Rattus norvegicus [3]) [mg/kg] |
| --- | --- | --- | --- | --- | --- |
| 0.00023 | 0.008 (≈ 18.3 µM) |  |  | FC(F)(F)c1ccc(Nc2ccnc3nc(-c4ncccc4C(F)(F)F)cnc23)nc1 |  |
|  |  |  |  | COCc1nc(Nc2ccc(C(F)(F)F)cc2)c2ccc(-c3ncccc3C(F)(F)F)cc2n1 | 0.3 |
|  | 0.033 (≈ 75.8 µM) | 91 | 4.2 (ml/min)/kg | FC(F)(F)c1ccc(Nc2ncnc3cc(-c4ncccc4C(F)(F)F)ccc23)nc1 |  |
| 0.46 | 0.02 (≈ 45.9 µM) |  |  | FC(F)(F)c1ccc(Nc2cncc3nc(-c4ncccc4C(F)(F)F)ccc23)nc1 |  |
| 0.308 | 0.038 (≈ 87.3 µM) |  |  | FC(F)(F)c1ccc(Nc2ccnc3cc(-c4ncccc4C(F)(F)F)cnc23)nc1 |  |
